Experimental data taken from ChEMBL document CHEMBL1144999, “Identification of a novel, selective GABA(A) alpha5 receptor inverse agonist which enhances cognition” (J Med Chem, 2003).

How the values were obtained:
[1] = molecular target: T1, GABA-A receptor; alpha-5/beta-3/gamma-2 (Homo sapiens, UniProt P18507+P28472+P31644); test: Binding affinity to human GABA A alpha-5-beta-3-gamma-2 receptor, using a [3H]-Ro- 15-1788 radioligand; assay type: protein-complex assay
T1 sequence (P18507 whole entry): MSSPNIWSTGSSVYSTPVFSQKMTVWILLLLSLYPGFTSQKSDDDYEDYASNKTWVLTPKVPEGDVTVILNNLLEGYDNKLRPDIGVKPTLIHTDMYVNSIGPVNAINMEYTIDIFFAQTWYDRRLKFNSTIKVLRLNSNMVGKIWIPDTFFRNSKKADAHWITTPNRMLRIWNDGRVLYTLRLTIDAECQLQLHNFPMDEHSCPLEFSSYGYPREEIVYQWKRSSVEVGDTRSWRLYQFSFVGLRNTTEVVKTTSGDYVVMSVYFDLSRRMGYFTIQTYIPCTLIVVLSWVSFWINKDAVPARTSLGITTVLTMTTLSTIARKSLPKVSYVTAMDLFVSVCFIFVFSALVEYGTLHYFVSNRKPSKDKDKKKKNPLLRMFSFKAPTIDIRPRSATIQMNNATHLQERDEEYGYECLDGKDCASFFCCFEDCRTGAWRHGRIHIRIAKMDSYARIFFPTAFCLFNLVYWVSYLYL
T1 sequence (P28472 whole entry): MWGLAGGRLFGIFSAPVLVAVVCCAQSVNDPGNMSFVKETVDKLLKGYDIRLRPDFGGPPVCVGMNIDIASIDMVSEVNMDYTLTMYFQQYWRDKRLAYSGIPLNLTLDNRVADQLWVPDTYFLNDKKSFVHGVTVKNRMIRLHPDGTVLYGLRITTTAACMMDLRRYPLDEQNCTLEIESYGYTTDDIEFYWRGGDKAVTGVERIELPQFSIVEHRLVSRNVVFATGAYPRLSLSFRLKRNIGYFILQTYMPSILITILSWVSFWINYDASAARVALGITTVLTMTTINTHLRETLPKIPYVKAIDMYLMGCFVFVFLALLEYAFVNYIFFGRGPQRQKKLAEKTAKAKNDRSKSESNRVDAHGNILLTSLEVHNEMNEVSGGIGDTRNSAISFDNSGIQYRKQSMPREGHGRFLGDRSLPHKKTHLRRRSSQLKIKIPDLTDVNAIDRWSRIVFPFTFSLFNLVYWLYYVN
T1 sequence (P31644 whole entry): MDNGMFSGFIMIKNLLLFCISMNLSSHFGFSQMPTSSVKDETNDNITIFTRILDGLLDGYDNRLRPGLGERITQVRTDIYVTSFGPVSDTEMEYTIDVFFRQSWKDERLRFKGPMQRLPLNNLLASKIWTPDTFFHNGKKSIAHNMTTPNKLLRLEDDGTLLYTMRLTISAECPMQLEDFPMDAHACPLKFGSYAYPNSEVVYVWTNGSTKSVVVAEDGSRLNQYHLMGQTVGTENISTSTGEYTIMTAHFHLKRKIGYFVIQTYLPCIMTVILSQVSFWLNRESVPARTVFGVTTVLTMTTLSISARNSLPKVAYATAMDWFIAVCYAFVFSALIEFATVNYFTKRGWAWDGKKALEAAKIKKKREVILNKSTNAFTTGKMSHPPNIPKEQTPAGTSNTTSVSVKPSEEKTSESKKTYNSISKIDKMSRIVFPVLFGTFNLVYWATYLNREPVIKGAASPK
Procedure, shortened: (§1)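 Displacement of [3H]Ro 15-1788 binding from harvested L(tk-) cells stably expressing human recombinant GABA-A receptors with β3 and γ2 subunits plus α1, α2, α3 or α5. […] Ki given as geometric mean ± SEM of three independent determinations.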

[2] = molecular target: T2, Gamma-aminobutyric acid receptor subunit alpha-5 (Homo sapiens) (UniProt P31644); test: Binding selectivity for human gamma-aminobutyric-acid A receptor alpha-5 over GABA A alpha1,alpha2 and alpha-3 receptors
T2 sequence (whole entry): T1 sequence (P31644 whole entry)

[3] = molecular target: T3, GABA-A receptor; alpha-1/beta-3/gamma-2 (Homo sapiens, UniProt P14867+P18507+P28472); test: Binding affinity to human gamma-aminobutyric-acid A receptor alpha-1-beta-3-gamma-2, determined using [3H]-Ro- 15-1788 radioligand; assay type: protein-complex assay; procedure, shortened: as §1
T3 sequence (P14867 whole entry): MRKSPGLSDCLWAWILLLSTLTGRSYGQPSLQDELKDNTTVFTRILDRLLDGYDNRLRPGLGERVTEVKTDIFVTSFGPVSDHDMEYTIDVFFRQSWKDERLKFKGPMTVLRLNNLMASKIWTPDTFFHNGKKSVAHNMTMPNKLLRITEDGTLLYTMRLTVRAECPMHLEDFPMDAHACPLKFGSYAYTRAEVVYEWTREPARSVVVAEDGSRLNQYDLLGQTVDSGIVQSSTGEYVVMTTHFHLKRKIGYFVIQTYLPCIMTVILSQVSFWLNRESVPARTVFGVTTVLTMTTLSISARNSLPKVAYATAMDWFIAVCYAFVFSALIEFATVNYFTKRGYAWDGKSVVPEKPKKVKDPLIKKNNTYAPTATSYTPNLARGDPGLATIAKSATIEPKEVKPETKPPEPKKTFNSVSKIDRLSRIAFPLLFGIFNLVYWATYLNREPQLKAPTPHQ
T3 sequence (P18507 whole entry): T1 sequence (P18507 whole entry)
T3 sequence (P28472 whole entry): T1 sequence (P28472 whole entry)

[4] = molecular target: T4, GABA-A receptor; alpha-3/beta-3/gamma-2 (Homo sapiens, UniProt P18507+P28472+P34903); test: Binding affinity to human gamma-amino butyric-acid A receptor alpha-3-beta-3-gamma-2, using a [3H]-Ro- 15-1788 radioligand; assay type: protein-complex assay; procedure, shortened: as §1
T4 sequence (P18507 whole entry): T1 sequence (P18507 whole entry)
T4 sequence (P28472 whole entry): T1 sequence (P28472 whole entry)
T4 sequence (P34903 whole entry): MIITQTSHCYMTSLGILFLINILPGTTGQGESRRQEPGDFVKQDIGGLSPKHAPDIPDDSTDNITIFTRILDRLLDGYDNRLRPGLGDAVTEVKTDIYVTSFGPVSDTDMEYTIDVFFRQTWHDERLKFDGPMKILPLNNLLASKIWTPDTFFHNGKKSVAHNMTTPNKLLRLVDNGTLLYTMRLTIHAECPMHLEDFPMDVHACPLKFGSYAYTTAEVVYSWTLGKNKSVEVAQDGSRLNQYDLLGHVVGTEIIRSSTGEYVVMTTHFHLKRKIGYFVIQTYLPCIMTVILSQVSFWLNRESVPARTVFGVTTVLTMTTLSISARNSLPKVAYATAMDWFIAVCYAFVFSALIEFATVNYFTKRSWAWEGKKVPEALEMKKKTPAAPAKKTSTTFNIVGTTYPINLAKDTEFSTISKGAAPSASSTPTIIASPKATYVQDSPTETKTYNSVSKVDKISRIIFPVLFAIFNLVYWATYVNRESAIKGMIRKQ

[5] = molecular target: T5, GABA-A receptor; alpha-5/beta-3/gamma-2 (Homo sapiens) (UniProt P18507+P28472+P31644); test: Efficacy for GABA-A receptor alpha-5-beta-3-gamma-2 subunits expressed in Xenopus laevis oocytes by two-electrode voltage clamp recording; assay type: cell-based; settings: Oocyte
Procedure, shortened: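 Two-electrode voltage clamp on Xenopus laevis oocytes injected with human α5β3γ2 cDNA, recorded 2-4 days after injection. Expression checked with 3 mM GABA; oocytes with currents <0.3 μA rejected. A GABA EC20 was determined per oocyte. Compound applied at a single concentration near 100× Ki. Efficacy (%) = (current with compound/control EC20 current × 100) − 100.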

[6] = molecular target: T6, GABA-A receptor; alpha-2/beta-3/gamma-2 (Homo sapiens, UniProt P18507+P28472+P47869); test: Binding affinity to human gamma-amino butyric-acid A receptor alpha-2-beta-3-gamma-2, using a [3H]-Ro- 15-1788 radioligand; assay type: protein-complex assay; procedure, shortened: as §1
T6 sequence (P18507 whole entry): T1 sequence (P18507 whole entry)
T6 sequence (P28472 whole entry): T1 sequence (P28472 whole entry)
T6 sequence (P47869 whole entry): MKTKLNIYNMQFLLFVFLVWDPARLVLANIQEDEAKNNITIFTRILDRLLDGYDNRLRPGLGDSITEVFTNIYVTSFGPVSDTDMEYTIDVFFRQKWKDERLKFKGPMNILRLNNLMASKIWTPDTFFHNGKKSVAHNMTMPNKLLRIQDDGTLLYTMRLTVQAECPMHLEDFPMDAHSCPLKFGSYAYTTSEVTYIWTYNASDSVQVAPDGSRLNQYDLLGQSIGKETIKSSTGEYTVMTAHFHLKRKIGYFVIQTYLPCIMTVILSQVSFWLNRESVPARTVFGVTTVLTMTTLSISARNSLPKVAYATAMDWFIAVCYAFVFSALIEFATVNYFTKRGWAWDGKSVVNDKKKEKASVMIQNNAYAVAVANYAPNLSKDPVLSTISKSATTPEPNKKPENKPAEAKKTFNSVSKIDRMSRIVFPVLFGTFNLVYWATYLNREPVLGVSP

[7] = molecular target: T2, Gamma-aminobutyric acid receptor subunit alpha-5 (Homo sapiens); test: Binding selectivity for GABA-A alpha5 subunit over GABA-A alpha1,alpha2 or alpha3 subunit receptors
Procedure, shortened: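 Ki from [3H]Ro 15-1788 displacement at human recombinant α1, α2, α3 or α5 with β3γ2 receptors in L(tk-) cell membranes. […] Ki is geometric mean ± SEM of three determinations, and the ratio is taken against the α5 Ki.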

[8] = molecular target: GABA-A receptor; alpha-3/beta-3/gamma-2 (Homo sapiens) (UniProt P18507+P28472+P34903); test: Efficacy for human GABA-A receptor alpha-3-beta-3-gamma-2 subunits expressed in mammalian fibroblast L(tk-)cells; assay type: cell-based
[9] = molecular target: GABA-A receptor; alpha-2/beta-3/gamma-2 (Homo sapiens) (UniProt P18507+P28472+P47869); test: Efficacy for human GABA-A receptor alpha-2-beta-3-gamma-2 subunits expressed in mammalian fibroblast L(tk-)cells; assay type: cell-based
[10] = molecular target: T5, GABA-A receptor; alpha-5/beta-3/gamma-2 (Homo sapiens); test: Efficacy for human GABA-A receptor alpha-5-beta-3-gamma-2 subunits expressed in mammalian fibroblast L(tk-)cells; assay type: cell-based
[11] = molecular target: GABA-A receptor; alpha-1/beta-3/gamma-2 (Homo sapiens) (UniProt P14867+P18507+P28472); test: Efficacy for human GABA-A receptor alpha-1-beta-3-gamma-2 subunits expressed in mammalian fibroblast L(tk-)cells; assay type: cell-based
[12] = molecular target: T7, Gamma-aminobutyric acid receptor subunit alpha-5 (Mus musculus) (UniProt Q8BHJ7); test: In vivo [3H]L-655708 binding to mouse GABA-A receptor alpha-5 subunit at 3 mg/kg ip dose; assay type: organism-based; set-up: dose 3 mg/kg
T7 sequence (whole entry): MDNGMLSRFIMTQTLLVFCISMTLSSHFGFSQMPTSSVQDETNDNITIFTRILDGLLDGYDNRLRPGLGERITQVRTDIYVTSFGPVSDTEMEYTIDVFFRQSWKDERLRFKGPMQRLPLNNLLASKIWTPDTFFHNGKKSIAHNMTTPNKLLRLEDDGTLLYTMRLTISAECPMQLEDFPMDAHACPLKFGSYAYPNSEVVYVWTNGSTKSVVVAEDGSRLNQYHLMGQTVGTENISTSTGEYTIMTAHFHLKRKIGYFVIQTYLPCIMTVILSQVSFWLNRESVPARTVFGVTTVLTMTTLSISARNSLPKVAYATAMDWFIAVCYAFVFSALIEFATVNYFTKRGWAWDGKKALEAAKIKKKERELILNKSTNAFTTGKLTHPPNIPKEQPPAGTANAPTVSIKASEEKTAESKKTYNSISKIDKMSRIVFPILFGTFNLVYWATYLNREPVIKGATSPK
Procedure, shortened: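 Mice were dosed ip at 10 mL/kg in 70% PEG 300. Controls were vehicle (total binding) and 5 mg/kg bretazenil (nonspecific). [3H]L-655,708 (11 µCi/mL, 1 mL/kg) was given iv 1 min before killing, 30 min after drug. Forebrain was homogenized in ice-cold 10 mM KH2PO4/100 mM KCl pH 7.4, filtered and counted by scintillation. Occupancy = 100 − (drug/vehicle specific binding)×100.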

[13] = molecular target: GABA-A receptor; anion channel; test: Binding affinity for GABA-A Benzodiazepine receptor; assay type: protein-complex assay; procedure, shortened: as §1

## CC1(C)CC(=O)c2c(Sc3nccs3)sc(-c3nccs3)c2C1
[1]
  Ki: 1.4 nM
[2]
  Selectivity: 28
[3]
  Ki: 24 nM
[4]
  Ki: 28 nM
[5]
  Efficacy: -5
[6]
  Ki: 39 nM

## CC(C)Nc1sc(-c2cc[nH]n2)c2c1C(=O)CC(C)(C)C2
[1]
  Ki: 3.9 nM
[2]
  Selectivity: 22
[3]
  Ki: 72 nM
[4]
  Ki: 87 nM
[5]
  Efficacy: -2
[6]
  Ki: 44 nM

## CC1(C)CC(=O)c2c(SCCO)sc(-c3nccs3)c2C1
[7]
  Selectivity: 13
[8]
  Efficacy: -3%
[9]
  Efficacy: -1%
[10]
  Efficacy: -51%
[5]
  Efficacy: -38
[11]
  Efficacy: -21%
[12]
  Occupancy: 91%

## CC(=O)c1cc2c(s1)CCCC1=C2NN(c2ccc(Cl)cc2)C(=O)C1
[13]
  Ki: 4.2 nM

## CC1(C)CC(=O)c2c(Sc3nccs3)sc(-c3cc[nH]n3)c2C1
[1]
  Ki: 1.4 nM
[2]
  Selectivity: 34
[3]
  Ki: 4.3 nM
[4]
  Ki: 48 nM
[5]
  Efficacy: -7
[6]
  Ki: 19 nM

## CSc1sc(-c2ccccn2)c2c1C(=O)CC(C)(C)C2
[2]
  Selectivity: 26
[5]
  Efficacy: -31

## CC1(C)CC(=O)c2c(SCCCO)sc(-c3nccs3)c2C1
[1]
  Ki: 4.7 nM
[2]
  Selectivity: 17
[3]
  Ki: 79 nM
[4]
  Ki: 48 nM
[5]
  Efficacy: 25
[6]
  Ki: 48 nM

## CSc1sc(-c2cc[nH]n2)c2c1C(=O)CC(C)(C)C2
[2]
  Selectivity: 13
[5]
  Efficacy: -3

## CCc1c(C(=O)OC)ncc2[nH]c3cc(OC)c(OC)cc3c12
[9]
  Efficacy: -53%
[2]
  Selectivity: 6
[5]
  Efficacy: -34
[11]
  Efficacy: -71%
